Source: PubChem (Johns Hopkins Ion Channel Center)
Compounds with a hit are over-represented: about 3.5% of the library has one in this group of screens.
RGS4 block: inhibitors of human RGS4; AID 463165; 310,000 tested, 0.45% active; HEK293 M3R/RGS4 inducible, Fluo-4 calcium flux; hits give high values; triggered by carbachol at its EC20; B-score at 10 µM; P49798;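 active = B-score, a plate-corrected calcium signal, over three deviations above library mean, with baseline fluorescence within five deviations of library mean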;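 note: RGS4 expression induced by doxycycline in cells with stable M3 receptor; B-score is computed from the integrated fluorescence ratio over baseline after carbachol; higher B-score means a larger calcium signal and so more RGS4 inhibition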
Target sequence (P49798 whole entry, looked up): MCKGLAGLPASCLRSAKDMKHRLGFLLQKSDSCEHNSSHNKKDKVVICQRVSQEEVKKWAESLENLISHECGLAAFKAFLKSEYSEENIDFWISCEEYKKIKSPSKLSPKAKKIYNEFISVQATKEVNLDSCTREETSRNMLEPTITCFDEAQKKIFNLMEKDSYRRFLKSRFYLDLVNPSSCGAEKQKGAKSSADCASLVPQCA
MrgX1 PAM: allosterically activates human MrgX1 receptor signaling | Q96LB2 | MrgX1-HEK293, Fluo-4 calcium flux, FDSS; hits give high values | B-score at 10 µM | 310,000 tested, 0.63% active | AID 588675;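 active = plate-corrected calcium response at least 3 library SD above typical, normal starting fluorescence, not activating the receptor alone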;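 note: compound read alongside a low EC10 to EC30 dose of BAM8-22 agonist; peak minus trough fluorescence over baseline measured at the second addition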
Target sequence (Q96LB2 whole entry, looked up): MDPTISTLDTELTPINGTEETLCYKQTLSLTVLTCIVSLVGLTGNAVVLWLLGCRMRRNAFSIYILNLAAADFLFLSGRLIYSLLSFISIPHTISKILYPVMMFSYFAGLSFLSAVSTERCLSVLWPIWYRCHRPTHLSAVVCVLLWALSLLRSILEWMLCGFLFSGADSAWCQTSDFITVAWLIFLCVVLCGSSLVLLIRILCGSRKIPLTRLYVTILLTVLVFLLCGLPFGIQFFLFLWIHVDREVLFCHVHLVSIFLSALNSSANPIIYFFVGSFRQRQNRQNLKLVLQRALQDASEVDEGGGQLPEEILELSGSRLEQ
MrgX1 antagonist: blocks BAM8-22 activation of human MrgX1 receptor; MRGX1-HEK293 calcium flux, Fluo-4, BAM8-22 antagonism; hits give low values; B-score at 10 µM; 310,000 tested, 1.3% active; AID 588676;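 active = calcium-response B-score plate-corrected more than 3 library SD below zero, starting fluorescence within 5 deviations, no agonist response on first addition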;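 note: peak minus trough fluorescence over baseline after final BAM8-22 challenge near maximal dose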
RGS4 act: potentiators or activators of RGS4; 310,000 tested, 0.92% active; B-score at 10 µM; AID 463111; HEK293 M3R/inducible RGS4, carbachol calcium flux Fluo4; hits give low values;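 active = B-score of the integrated calcium signal more than 4 SD below the library mean, with starting fluorescence not abnormally high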;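 note: negative B-score means reduced calcium response which marks RGS4 activation or potentiation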
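Assay system: Inducible-RGS4 HEK293 cells carrying M3 receptor | Schedule: Compound preincubation 20 min at room temperature before agonist | Signal: Kinetic calcium fluorescence imaging with Fluo4-AM dye, 2 µM | Read-out basis: B score from integrated fluorescence ratio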
MrgX1 agonist: human MrgX1 receptor agonism, primary screen. Q96LB2. MrgX1-HEK293 cells, Fluo-4 calcium fluorescence, agonist mode; hits give high values. B-score at 10 µM. 310,000 tested, 0.44% active. AID 588627;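 active = calcium response B-score plate-corrected fluorescence ratio at least 3 library SD, with starting fluorescence B-score inside 5 SD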
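Material: HEK293 cells stably expressing human MrgX1 receptor | Quantity: 15,000 cells per well | Times: Cells plated overnight, dye loaded 0.5 h 37 °C, 0.5 h room temperature | Measured by: Kinetic Fluo-4 NW fluorescence of intracellular calcium | Control set: Positive and negative controls per plate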
MrgX1 allo conf: confirmation of human MrgX1 receptor positive allosteric modulators. activation (ratio percentage), % at 10 µM. 1,200 tested, 13% active. MrgX1-HEK293, Fluo-4 calcium fluorescence, FDSS. shares compounds with MrgX1 PAM. AID 602413;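 active = ratio at least 3 SD above the weak peptide control, stable starting fluorescence, no direct agonism earlier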;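 note: compound followed by low BAM8-22 agonist challenge near EC20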
HEK293 Ca flux: MrgX1 antagonist counter-screen hit in parental HEK293 cells | shares compounds with MrgX1 antagonist | Fluo-4 calcium fluorescence, FDSS | fluorescence ratio F(max-min)/F0 at 10 µM | 4,000 tested, 2% active | AID 624111;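 active = duplicate-averaged calcium fluorescence ratio at least three times the standard deviation of buffer wells, a nonspecific response in parental cells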
HEK293 Ca counter: activity in parental HEK293 cells without MrgX1. shares compounds with MrgX1 antagonist. parental HEK293 calcium flux, Fluo-4 fluorescence ratio; hits give high values. fluorescence ratio F(max-min)/F0 at 10 µM. 4,000 tested, 0.4% active;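 active = calcium fluorescence ratio, averaged over duplicates, at least 3 SD of the buffer-well ratio, meaning a nonspecific response in receptor-free cells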;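 note: untransfected parental HEK293 lacking MrgX1 used as counterscreen for MrgX1 allosteric activators; fluorescence change taken during the second addition on a kinetic imager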
HEK293 Ca cntr2: MrgX1 activator counter-screen hit in parental HEK293 cells. Fluo-4 calcium fluorescence (FDSS); hits give high values. shares compounds with MrgX1 antagonist. AID 624115. 4,000 tested, 8.7% active. fluorescence ratio F(max-min)/F0 at 10 µM;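 active = calcium fluorescence ratio at least three times the spread of buffer wells, meaning a non-specific response in parental cells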
The depositor's hits bear a star.

For CC(C)(C)C(=O)[C@@H]1[C@@H]2C(=O)N(C3CCCCC3)C(=O)[C@@H]2[C@H]2c3ccccc3C=CN12 the results were MrgX1 PAM 7.01*, MrgX1 antagonist inactive, MrgX1 agonist inactive, MrgX1 allo conf inactive, HEK293 Ca flux inactive, HEK293 Ca counter inactive and HEK293 Ca cntr2 inactive.
`COc1cccc(CNc2ccc(Br)cn2)c1O` gave RGS4 block inactive, MrgX1 PAM 11.7*, MrgX1 antagonist inactive, RGS4 act inactive, MrgX1 agonist inactive, MrgX1 allo conf inactive, HEK293 Ca flux inactive, HEK293 Ca counter inactive and HEK293 Ca cntr2 inactive.
For Cn1nc(C(F)(F)F)c(-c2ccc(Br)cc2)c1NC(=O)c1ccco1 the results were RGS4 block inactive, MrgX1 PAM 19.7*, MrgX1 antagonist inactive, RGS4 act inactive, MrgX1 agonist inactive, MrgX1 allo conf inactive, HEK293 Ca flux inactive, HEK293 Ca counter inactive and HEK293 Ca cntr2 inactive.
For Cc1ccc(OCc2n[nH]c(=S)n2-c2ccccc2)cc1C the results were RGS4 block inactive, MrgX1 PAM 8.72*, MrgX1 antagonist inactive, RGS4 act inactive, MrgX1 agonist inactive, MrgX1 allo conf inactive, HEK293 Ca flux inactive, HEK293 Ca counter inactive and HEK293 Ca cntr2 inactive.
`CN(CCCC1CCCC1)C(=O)c1cc(COc2ccc(F)cc2F)on1` gave RGS4 block inactive, MrgX1 PAM inactive, MrgX1 antagonist inactive, RGS4 act inactive and MrgX1 agonist inactive.
For Cc1ccsc1C(=O)OCC(=O)N1CCc2ccccc2C1 the results were RGS4 block inactive, MrgX1 PAM 8.88*, MrgX1 antagonist inactive, RGS4 act inactive, MrgX1 agonist inactive, MrgX1 allo conf inactive, HEK293 Ca flux inactive, HEK293 Ca counter inactive and HEK293 Ca cntr2 inactive.
For CCCCOc1ccccc1NC(=O)CSc1nnnn1C(C)(C)C the results were RGS4 block inactive, MrgX1 PAM 22.1*, MrgX1 antagonist inactive, RGS4 act inactive, MrgX1 agonist inactive, MrgX1 allo conf inactive, HEK293 Ca flux inactive, HEK293 Ca counter inactive and HEK293 Ca cntr2 inactive.
`CCCOC(=O)c1c(NC(=O)/C=C/c2cnn(C)c2C)sc(C(=O)OC)c1C` gave RGS4 block inactive, MrgX1 PAM inactive, MrgX1 antagonist inactive, RGS4 act inactive and MrgX1 agonist inactive.
O=S(=O)(Nc1ncnc2scc(-c3ccc(F)cc3)c12)c1cc(F)ccc1F was read as RGS4 block inactive, MrgX1 PAM 11.9*, MrgX1 antagonist inactive, RGS4 act inactive, MrgX1 agonist inactive, MrgX1 allo conf inactive, HEK293 Ca flux inactive, HEK293 Ca counter inactive and HEK293 Ca cntr2 inactive.
Cc1ccc2c(c1)/C(=C/c1ccco1)C(=O)N2 was read as RGS4 block inactive, MrgX1 PAM inactive, MrgX1 antagonist inactive, RGS4 act inactive and MrgX1 agonist inactive.
CCN(CC)C(=O)C1CC(=O)OC12CCCCC2 (stereo not drawn) was read as RGS4 block inactive, MrgX1 PAM inactive, MrgX1 antagonist inactive, RGS4 act inactive and MrgX1 agonist inactive.
For NC(=O)C1CCN(C2=C(NS(=O)(=O)c3ccccc3)C(=O)c3ccccc3C2=O)CC1 the results were RGS4 block inactive, MrgX1 PAM inactive, MrgX1 antagonist inactive, RGS4 act inactive and MrgX1 agonist inactive.
For CCN(CC)S(=O)(=O)c1cccc(NC2=NCC(C)S2)c1 (stereo not drawn) the results were RGS4 block inactive, MrgX1 PAM 9.13*, MrgX1 antagonist inactive, RGS4 act inactive, MrgX1 agonist inactive, MrgX1 allo conf inactive, HEK293 Ca flux inactive, HEK293 Ca counter inactive and HEK293 Ca cntr2 inactive.
For Cc1ccc(S(=O)(=O)c2c(C)nn(C(C)(C)C)c2OC(=O)C(C)C)cc1 the results were RGS4 block inactive, MrgX1 PAM 12*, MrgX1 antagonist inactive, RGS4 act inactive, MrgX1 agonist inactive, MrgX1 allo conf inactive, HEK293 Ca flux inactive, HEK293 Ca counter inactive and HEK293 Ca cntr2 inactive.
Screening COc1ccccc1-n1cc(-c2ccccc2)c2c(=S)nc[nH]c21 returned RGS4 block inactive, MrgX1 PAM 16.4*, MrgX1 antagonist inactive, RGS4 act inactive, MrgX1 agonist inactive, MrgX1 allo conf inactive, HEK293 Ca flux inactive, HEK293 Ca counter inactive and HEK293 Ca cntr2 inactive.
Screening CC(C)CN(C(=O)COc1ccc(Br)cc1C=O)C1CCS(=O)(=O)C1 (stereo not drawn) returned RGS4 block inactive, MrgX1 PAM inactive, MrgX1 antagonist inactive, RGS4 act inactive and MrgX1 agonist inactive.
N#CCSc1nnc(COc2ccc3ccccc3c2)o1 was read as RGS4 block inactive, MrgX1 PAM 24.5*, MrgX1 antagonist inactive, RGS4 act inactive, MrgX1 agonist inactive, MrgX1 allo conf inactive, HEK293 Ca flux inactive, HEK293 Ca counter inactive and HEK293 Ca cntr2 inactive.
Screening O=C(/C=C/c1ccc(O)cc1)c1ccccc1 returned RGS4 block inactive, MrgX1 PAM inactive, MrgX1 antagonist inactive, RGS4 act inactive and MrgX1 agonist inactive.
For Cc1cccc(N=C2NC(=O)/C(=C3/C(=O)N(C)c4ccccc43)S2)c1C the results were RGS4 block inactive, MrgX1 PAM 7.31*, MrgX1 antagonist inactive, RGS4 act inactive, MrgX1 agonist inactive, MrgX1 allo conf inactive, HEK293 Ca flux inactive, HEK293 Ca counter inactive and HEK293 Ca cntr2 inactive.
Screening C[C@@H]1CCC[C@]2(O[C@@H](CCO)C[C@@H](O)[C@@H]2O)O1 returned RGS4 block inactive, MrgX1 PAM inactive, MrgX1 antagonist inactive, RGS4 act inactive and MrgX1 agonist inactive.
COc1ccccc1NC(=O)c1ccccc1NS(=O)(=O)c1cccs1 was read as RGS4 block inactive, MrgX1 PAM 54*, MrgX1 antagonist inactive, RGS4 act inactive, MrgX1 agonist inactive, MrgX1 allo conf 29%*, HEK293 Ca flux inactive, HEK293 Ca counter inactive and HEK293 Ca cntr2 inactive.
For COC(=O)[C@@]1(Cc2ccc(OC)cc2)[C@H]2c3cc(C(=O)N(C)C)n(Cc4c(CO)[nH]cc(C)c4=O)c3C[C@H]2CN1C(=O)c1ccccc1 the results were RGS4 block inactive, MrgX1 PAM inactive, MrgX1 antagonist inactive, RGS4 act inactive and MrgX1 agonist inactive.
